Assay results: article PMC3177601 (Bioorganic & medicinal chemistry letters, 2009)
Where two headings read alike, the source gives them in different places.

Columns and labels:
[1] = molecular target: T1, M5 (Homo sapiens, UniProt P08912); conditions: 30 μM compound; cited from earlier work
T1 sequence (P08912 1-532): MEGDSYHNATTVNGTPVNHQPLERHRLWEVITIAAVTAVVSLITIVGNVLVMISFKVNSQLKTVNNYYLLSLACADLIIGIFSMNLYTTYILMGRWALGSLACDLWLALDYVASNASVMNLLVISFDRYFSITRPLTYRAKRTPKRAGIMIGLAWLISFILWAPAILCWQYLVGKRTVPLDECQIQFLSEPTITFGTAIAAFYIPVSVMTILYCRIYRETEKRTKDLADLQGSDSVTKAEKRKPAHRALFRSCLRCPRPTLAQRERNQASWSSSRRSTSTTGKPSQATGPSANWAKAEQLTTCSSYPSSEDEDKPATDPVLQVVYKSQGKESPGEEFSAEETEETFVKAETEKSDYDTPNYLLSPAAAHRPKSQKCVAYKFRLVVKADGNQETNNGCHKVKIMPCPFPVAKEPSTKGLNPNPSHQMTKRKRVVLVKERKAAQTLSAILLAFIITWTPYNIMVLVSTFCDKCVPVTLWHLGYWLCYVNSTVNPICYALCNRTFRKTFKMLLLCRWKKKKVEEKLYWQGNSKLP

[2] = molecular target: T1, M5; conditions: cited from earlier work
[3] = test system: M1–M4; assay: mAChR selectivity CRCs at M1-M5 CHO cells with submaximal ACh; assay type: cell-based; conditions: CRCs at M1-M5 CHO cells with EC20 of ACh
Method in brief: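 Test compound concentration-response curves are run against an EC20 of ACh in mAChR-expressing CHO cells, read out as intracellular calcium mobilization. M2 and M4 lines are co-transfected with Gqi5. Response is expressed as % of ACh maximum. Values are means of at least three independent determinations.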

[4] = molecular target: T1, M5; assay: M5 fold-shift experiments of the ACh CRC in M5 CHO cells; assay type: cell-based; conditions: 30 μM compound
Method in brief: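 Fold-shift assay in M5 CHO cells: a full ACh concentration-response curve is run with or without 30 μM test compound, read out as intracellular calcium mobilization. Potentiation is taken as the leftward shift of the ACh curve. Values are means of at least three independent determinations.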

[5] = molecular target: M3 (Homo sapiens, UniProt P20309); assay: M3 calcium mobilization assay in M3 CHO cells; assay type: cell-based; conditions: at 30 μM
Sequence of M3 (P20309 whole entry): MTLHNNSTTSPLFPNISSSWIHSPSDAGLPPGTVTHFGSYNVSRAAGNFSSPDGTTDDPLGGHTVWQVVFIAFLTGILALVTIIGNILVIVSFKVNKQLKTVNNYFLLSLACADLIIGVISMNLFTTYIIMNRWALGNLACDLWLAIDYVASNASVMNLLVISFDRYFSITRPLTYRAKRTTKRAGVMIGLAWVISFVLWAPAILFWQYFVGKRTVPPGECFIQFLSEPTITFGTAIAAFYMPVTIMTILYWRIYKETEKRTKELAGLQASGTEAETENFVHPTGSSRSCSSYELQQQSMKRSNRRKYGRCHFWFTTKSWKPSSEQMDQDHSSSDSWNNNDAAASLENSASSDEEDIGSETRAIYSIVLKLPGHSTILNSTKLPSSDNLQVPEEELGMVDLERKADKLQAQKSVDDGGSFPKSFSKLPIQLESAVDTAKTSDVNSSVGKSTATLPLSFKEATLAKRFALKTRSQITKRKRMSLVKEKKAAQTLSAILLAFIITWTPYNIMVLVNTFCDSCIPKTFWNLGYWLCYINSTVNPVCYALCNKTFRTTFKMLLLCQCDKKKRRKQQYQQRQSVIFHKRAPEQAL
Method in brief: (§1)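 Test compound at 30 μM is added with an EC20 concentration of ACh. Readout is intracellular calcium mobilization in CHO cells expressing the given mAChR subtype; M2 and M4 cells are co-transfected with Gqi5 for calcium coupling. Values are means of at least three independent determinations.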

[6] = molecular target: T2, M1 (Homo sapiens, UniProt P11229); assay: M1 PAM intracellular calcium mobilization assay in M1 CHO cells; assay type: cell-based; conditions: at 30 μM
T2 sequence (P11229 1-460): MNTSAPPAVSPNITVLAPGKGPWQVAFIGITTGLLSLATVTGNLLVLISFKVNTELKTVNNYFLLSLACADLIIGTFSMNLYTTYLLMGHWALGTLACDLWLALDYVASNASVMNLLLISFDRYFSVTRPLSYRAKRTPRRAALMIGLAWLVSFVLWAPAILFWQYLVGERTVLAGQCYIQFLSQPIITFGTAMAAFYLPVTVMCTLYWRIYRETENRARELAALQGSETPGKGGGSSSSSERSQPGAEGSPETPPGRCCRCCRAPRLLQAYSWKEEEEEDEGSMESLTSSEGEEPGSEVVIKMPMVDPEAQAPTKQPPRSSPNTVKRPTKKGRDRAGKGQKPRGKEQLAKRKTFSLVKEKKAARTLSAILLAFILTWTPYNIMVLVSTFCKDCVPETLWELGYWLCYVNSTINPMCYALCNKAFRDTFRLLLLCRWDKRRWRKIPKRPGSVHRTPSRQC
Method in brief: as §1

[7] = molecular target: T3, M2 (Homo sapiens, UniProt P08172); assay: M2 calcium mobilization assay in M2 CHO cells co-transfected with Gqi5; assay type: cell-based
T3 sequence (P08172 1-466): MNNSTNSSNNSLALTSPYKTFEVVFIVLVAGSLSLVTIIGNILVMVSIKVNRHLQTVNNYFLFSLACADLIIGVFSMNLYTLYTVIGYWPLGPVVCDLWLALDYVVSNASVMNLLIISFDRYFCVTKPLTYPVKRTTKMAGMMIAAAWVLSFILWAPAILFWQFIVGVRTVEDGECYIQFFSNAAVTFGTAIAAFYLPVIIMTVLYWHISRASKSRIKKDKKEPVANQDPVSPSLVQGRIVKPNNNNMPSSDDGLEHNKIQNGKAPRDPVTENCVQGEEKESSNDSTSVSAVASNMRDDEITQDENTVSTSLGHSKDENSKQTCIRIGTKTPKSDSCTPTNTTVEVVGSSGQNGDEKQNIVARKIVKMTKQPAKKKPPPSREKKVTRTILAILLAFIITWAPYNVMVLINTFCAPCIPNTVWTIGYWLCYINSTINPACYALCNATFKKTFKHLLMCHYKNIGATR
Method in brief: as §1

[8] = molecular target: T4, M4 (Homo sapiens, UniProt P08173); assay: M4 calcium mobilization assay in M4 CHO cells co-transfected with Gqi5; assay type: cell-based
T4 sequence (P08173 1-479): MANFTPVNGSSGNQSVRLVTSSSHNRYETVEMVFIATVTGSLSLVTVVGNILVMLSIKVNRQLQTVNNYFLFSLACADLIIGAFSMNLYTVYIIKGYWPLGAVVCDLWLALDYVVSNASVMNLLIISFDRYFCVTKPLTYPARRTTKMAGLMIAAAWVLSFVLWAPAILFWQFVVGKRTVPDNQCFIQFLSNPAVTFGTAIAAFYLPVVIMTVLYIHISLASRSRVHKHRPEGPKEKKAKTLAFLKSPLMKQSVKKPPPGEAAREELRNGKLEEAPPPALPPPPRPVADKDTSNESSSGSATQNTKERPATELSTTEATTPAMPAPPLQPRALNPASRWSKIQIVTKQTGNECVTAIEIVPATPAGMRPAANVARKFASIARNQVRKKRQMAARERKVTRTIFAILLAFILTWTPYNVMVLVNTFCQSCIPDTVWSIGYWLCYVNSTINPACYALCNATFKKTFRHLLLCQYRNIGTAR
Method in brief: as §1

[9] = at 30 μM, cells co-transfected with Gqi5

SMILES: COc1ccc(CN2C(=O)C(=O)c3cc(OC(F)(F)F)ccc32)cc1 [VU0238429]
- leftward shift of the ACh CRC at M5 [1]: 14 fold
- increase of ACh affinity for M5 ([2]; 30 μM compound): ~ 11 fold
- displacement of [3H]-NMS from binding to M5 [2]: did not displace

SMILES: COc1ccc(CN2C(=O)C(=O)c3ccc(OC(F)(F)F)cc32)cc1 [compound 11]
- mAChR selectivity [3]: lost

SMILES: O=C1C(=O)N(Cc2ccc(-c3ccccc3)cc2)c2cc(OC(F)(F)F)ccc21 [compound 12]
- mAChR selectivity [3]: lost

SMILES: O=C1C(=O)N(Cc2ccc(-c3ccsc3)cc2)c2ccc(OC(F)(F)F)cc21 [6b]
- leftward shift of the ACh CRC at M5 [4]: > 50 fold

SMILES: O=C1C(=O)N(Cc2ccc(-c3ccccc3)cc2)c2ccc(OC(F)(F)F)cc21 [6a]
- elevation of an ACh EC20 / activation at M3 [5]: only modest activation
- leftward shift of the ACh CRC at M5 [4]: > 50 fold

SMILES: O=C1C(=O)N(Cc2ccc(Oc3ccccc3)cc2)c2ccc(OC(F)(F)F)cc21 [VU0400265]
- elevation of an ACh EC20 / activation at M3 [5]: no elevation
- elevation of an ACh EC20 at M1 [6]: no elevation
- elevation of an ACh EC20 at M2 [7, 9]: no elevation
- leftward shift of the ACh CRC at M5 [4]: ~ 5 fold
- elevation of an ACh EC20 at M4 [8, 9]: no elevation

SMILES: O=C1C(=O)N(Cc2ccc(Br)cc2)c2ccccc21 [VU0119498]
- activity at M2 ([7]; Gi/o-coupled M2, cells co-transfected with Gqi5): devoid of activity
- activity at M4 ([8]; Gi/o-coupled M4, cells co-transfected with Gqi5): devoid of activity
